Bioassay records as filed in PubChem BioAssay.
Compounds with a hit are over-represented: about 2.3% of the library has one in this group of screens.
XiGFP reactiv = reactivates the inactive X chromosome in mouse fibroblasts; 0.055% of 360,000 active; activation, % at 7.58 µM; XiGFP mouse fibroblasts, % GFP-positive cells imaging, 3 d; cells co-treated with 5-aza-dC sensitizer; scaled so ellipticine positive control = 100%; AID 743238;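 active means mean normalized replicate activation at least 10% and every replicate at or above 10%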;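 further: 0% = median of on-plate neutral control wells and 100% = ellipticine 6 µM median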
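Assay system: SV40-immortalized XiGFP fibroblast cells, line 68-5-11; buffer or medium: DMEM plus 5-aza-dC sensitizer; compound: one concentration, pinned; timing: compounds 3 days, fix/stain 15 min at room temperature; benchmarks: positive control ellipticine, 6 µM final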
TROY signal inh = inhibitors of TROY-dependent NF-kB signaling; 0.98% of 360,000 active; inhibition, % at 10 µM; Q293 LMP1-TROYcd NF-kB luciferase reporter, 4 h;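 active means compounds whose plate-normalised and pattern-corrected inhibition of the luciferase reporter signal at the single screening dose is 50% or more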
FN deposit inh = fibronectin deposition inhibition; AH1F fibroblasts, Alexa488-fibronectin deposition fluorescence, overnight; inhibition, % at 12.6 µM; 0.086% of 350,000 active; AID 743247;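 active means mean inhibition across replicates of 30% or more, regardless of how many single replicates reach that level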;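 further: positive control wells lacked labelled fibronectin entirely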
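Material: AH1F fibroblast monolayer depositing Alexa488-labelled fibronectin into matrix | Input: 10000 AH1F cells/well | Medium: DMEM plus 2% serum, read in PBS | Reagent: Alexa488-fibronectin, 24 nM final in well | Compound dosing: One dose per compound, pinned | Schedule: 1 h adhesion, overnight exposure | Measured by: Fluorescence at 485 nm excitation, 525 nm emission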
EWS-Fli block = EWS/Fli transcriptional activity inhibition; A673 NR0B1-luciferase reporter, viability-normalised; inhibition, % at 12.6 µM; 0.67% of 350,000 active; AID 651661;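 active means mean inhibition of at least 50% after viability correction, with every replicate also passing that limit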;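 further: firefly luciferase signal divided by Alamar Blue viability fluorescence both relative to DMSO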
LGR2 antag = inhibitors of bursicon-induced Drosophila LGR2 receptor cAMP signaling; 0.35% of 380,000 active; inhibition, % at 9.99 µM; HEK293 LGR2, CRE-luciferase, bursicon-stimulated, 4 h;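 active means drop in luminescence signal, shown as inhibition above about 50% in the replicate tests, limit read from the data, passing the limit was not always enough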;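 further: agonist challenge used bursicon conditioned medium at about half maximal strength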
TWEAK-Fn14 inh = inhibitors of TWEAK-Fn14 interaction signaling. TWEAK-stimulated Fn14 reporter cells, luciferase luminescence, 8 h. inhibition, % at 10 µM. 2% of 360,000 active. AID 1159606; in the data active means inhibition above about 50%
* hit, by the source's call; ? = inconclusive; · = no result shown; ! = a repeat was not active.

SMILES | XiGFP reactiv | TROY signal inh | FN deposit inh | EWS-Fli block | LGR2 antag | TWEAK-Fn14 inh
CCOC(=O)CN(C(=O)CSc1nnc(-c2ccncc2)n1CCCOC)c1ccccc1 | · | 57.6* | · | · | · | -10.0
CC1(C)Cc2c(sc(NC(=O)COc3ccc(Cl)cc3)c2C#N)C(C)(C)N1 | · | -21.4 | · | · | · | 101.1*
CC(C)=CCC/C(C)=C/CNC(=O)C[C@H]1C[C@H](C(=O)N(C(C)C)C(C)C)[C@@]2(C)c3[nH]c4ccc(Cl)cc4c3CCN2C1=O | 0.1 | 7.3 | -5.5 | -4.8 | -2.1 | 55.9*
Cc1ccc(N2C(=O)c3ccccc3C2=O)cc1 | 0.2 | -58.9 | -4.7 | 1.3 | -33.8 | -13.3
CCOC(=O)c1cnc(Nc2nc3ccccc3o2)nc1CSc1nnc(C)s1 | · | 13.1 | 0.1 | · | · | 4.8
Cc1ccc(S(=O)(=O)NC(CC(=O)O)c2ccco2)cc1 (stereo unspecified) | · | 2.1 | · | -1.2 | -11.0 | 0.2
CC(NC(=O)Nc1nnc(C(F)(F)F)s1)(C(F)(F)F)C(F)(F)F | · | 55.1* | · | · | · | 29.8
O=C(C[C@@H]1C=C[C@@H](NC(=O)c2ccc(F)cc2)[C@H](CO)O1)NCCc1ccccc1 | -0.1 | · | -12.8 | 0.5 | 0.7 | ·
O=C(Cc1ccccc1Cl)Nc1cccc(S(=O)(=O)N2CCOCC2)c1 | -0.3 | 80.5* | 3.1 | 9.6 | 7.2 | 90.4*
CCOc1ccc(N(CC(=O)NC2CC3CCC2C3)S(=O)(=O)c2ccccc2)cc1 (stereo unspecified) | 0.2 | -2.8 | -9.5 | 8.9 | 15.4 | 56.2*
C[C@H]1CCCCO[C@H](CN(C)Cc2ccccc2)[C@@H](C)CN([C@@H](C)CO)C(=O)c2cc(NC(=O)Nc3ccc(C(F)(F)F)cc3)ccc2O1 | 0.4 | · | 9.9 | 41.3 | -2.4 | ·
COc1ccc2nc(NC(=O)Nc3ccccc3)sc2c1 | -0.1 | -12.0 | -3.5 | -8.1 | -9.6 | 37.2
NNC(=O)c1cc2ccccc2cc1O | -0.1 | 21.1 | -2.4 | · | 33.5 | 90.9*
Brc1ccc2c(c1)C(C1=NCCN1)c1ccccc1CS2 (stereo unspecified) | 0.1 | -4.4 | -6.7 | 58.0* | 1.7 | 10.8
Cc1nc2cc(-c3ccccc3)sc2c(=O)n1N | 0.3 | 79.0* | 0.5 | 75.7* | 98.3* | 95.1*
CCNC(=O)C[C@H]1CC[C@H]2[C@@H](COc3ccc(NC(=O)Nc4ccc(Cl)cc4)cc3C(=O)N2C)O1 | 0.0 | · | 0.0 | -1.5 | -4.1 | ·
C[C@@H]1CCCCO[C@H](CN(C)Cc2ccc3c(c2)OCO3)[C@@H](C)CN([C@@H](C)CO)C(=O)c2cc(NS(=O)(=O)c3ccccc3)ccc2O1 | 0.1 | · | -5.4 | 5.2 | -7.3 | ·
COc1cccc(S(=O)(=O)N(C)C[C@@H]2OCc3ccccc3-c3ccccc3C(=O)N([C@@H](C)CO)C[C@@H]2C)c1 | 0.2 | · | -10.7 | 0.3 | 22.1 | ·
O=C(/C=C/c1ccccc1)Nc1cc(NC(=O)/C=C/c2ccccc2)cc(C(=O)O)c1 | 0.7 | -4.0 | -2.9 | 24.9 | 29.8 | 1.5
O=C(CN1C(=O)CCC1=O)Nc1nc(-c2nc3ccccc3s2)cs1 | 0.1 | -6.1 | 3.1 | -84.0 | -54.4 | 82.8*
N/C(=N\OC(=O)c1ccc(Br)o1)c1ccccn1 | -0.1 | 50.5* | -14.2 | 10.9 | 73.9* | 60.4*
Nc1cccc(-c2nc3ccccc3s2)c1 | · | 21.6 | -2.9 | · | · | 33.7
N#Cc1ccsc1NC(=O)COC(=O)CCCSc1nc2ccccc2s1 | · | 26.4 | 9.6 | · | · | 30.4
Oc1ccc(Cl)c2cccnc12 | -0.1 | 1.4 | 5.9 | 21.4 | 1.2 | 13.3
CO[C@H]1CN(C)C(=O)c2cc(NC(=O)Cc3ccccc3)ccc2OC[C@@H](C)NC[C@@H]1C | -0.4 | · | -7.6 | -1.2 | -12.3 | ·
SMILES | XiGFP reactiv | TROY signal inh | FN deposit inh | EWS-Fli block | LGR2 antag | TWEAK-Fn14 inh
CCOc1ccc2nc(NC(=O)c3ccco3)sc2c1 | 0.0 | 22.8 | -10.5 | 24.1 | ? | 58.7*
O=C(CSc1nc2ccccc2o1)Nc1nccs1 | 0.0 | -26.2 | 10.6 | -20.5 | -42.7 | -11.5
Cc1ccccc1CS(=O)(=O)c1ccc(C(=O)N2CCC(C)CC2)cc1[N+](=O)[O-] | 0.2 | 2.5 | · | -3.1 | 3.7 | 56.5*
CCN1[C@H](C(=O)NC2CCC2)[C@@H](CO)[C@@H]2Cn3c(ccc(-c4ccc(OC)cc4)c3=O)[C@@H]21 | 0.0 | · | · | -2.3 | 29.9 | ·
Nc1cccc(O)c1 | · | -8.2 | · | -9.3 | -13.2 | -9.9
COc1ccc(C(=O)Nn2c(SCC(=O)c3ccccc3)nc3ccccc3c2=O)cc1 | · | 79.6* | 9.3 | · | · | 91.8*
Cc1ccoc1C(=O)Nc1ccc(CC(=O)O)cc1 | · | 14.3 | 2.1 | · | · | 75.6*
CCC(=NCc1ccccc1)c1c(C(F)(F)F)[nH]n(-c2nc3ccccc3s2)c1=O | · | -63.4 | 9.3 | · | · | 41.4
C[C@@H]1CCCCO[C@@H](CN(C)C(=O)Nc2cccc3ccccc23)[C@H](C)CN([C@H](C)CO)C(=O)c2cc(NS(=O)(=O)c3cccs3)ccc2O1 | -0.5 | · | · | 5.3 | 20.3 | ·
CC(=O)Oc1cccc(N2C(=O)c3cccc4c([N+](=O)[O-])ccc(c34)C2=O)c1 | 12.5* | 27.0 | 2.2 | ? | 19.7 | -90.5
CCCN1CCC(=NNc2ccc(S(=O)(=O)N(CC)CC)cc2[N+](=O)[O-])CC1 | 0.5 | 4.0 | · | 61.1* | -8.1 | -1.5
COc1ccc(NC(=O)N(C)C[C@H]2OCCCC[C@@H](C)Oc3ccc(NC(=O)Nc4ccc5c(c4)OCO5)cc3C(=O)N([C@@H](C)CO)C[C@H]2C)cc1 | 0.1 | · | · | -2.8 | -7.5 | ·
Cc1ccn2c(Nc3ccccc3)c(-c3ccccn3)nc2c1 | 1.0 | 1.1 | 10.3 | 51.9* | 8.2 | 22.5
COc1ccc(C(=O)/C=C/Sc2nc3ccccc3o2)cc1 | 0.9 | 37.4 | -3.7 | 54.7* | 0.4 | 61.3*
COc1cccc(NC(=O)N2[C@@H]3CNC[C@H]2C3c2ccc(-c3cccc(OC)c3)cc2)c1 (stereo partly specified) | 0.1 | · | 18.9 | · | -24.7 | ·
COc1ccc(NC(=O)c2c(-c3ccccc3Cl)noc2C)c(OC)c1 | · | -1.9 | · | · | · | -19.9
